Experimental data from different studies.
Protocols differ between the studies behind these lines.
Target: Mitogen-activated protein kinase kinase kinase 4 (MAP3K4, Homo sapiens, UniProt Q9Y6R4)

N#Cc1ccc(NC(=O)Nc2ccccc2)cc1 — remaining binding (cell-free assay; competition with immobilised ligand; 25 µM): 77%
C#Cc1cnc(Nc2ccnc(CO)c2)nc1Nc1ccccc1S(C)(=O)=NC#N (centres unmarked) — remaining signal (cell-free assay; 1 µM): 86%
Cc1ccc(NC(=O)c2ccnc(C(F)(F)F)c2)cc1-c1cc(OCCO)nc(N2CCOCC2)c1 — remaining binding (binding; competition with immobilised ligand; 1 µM): 90%
CC#CC(=O)N1CCC[C@H]1c1nc(-c2ccc(C(=O)Nc3ccccn3)cc2)c2c(N)nccn12 — inhibition (enzyme activity; inhibitor; 1 µM): 19%
CCCCC(=O)Nc1ccc(-c2ccc3ncn(CCC)c(=O)c3c2)cn1 — remaining binding (binding; competition with immobilised ligand; 0.5 µM): 76%
C1=C/COCc2cc(ccc2OCCN2CCCC2)Nc2nccc(n2)-c2cccc(c2)COC/1 — remaining binding (binding; 0.1 µM): 100%
C[C@H]1CC[C@H](n2c3cnccc3c3cnc(Nc4ccc5c(n4)CCN(C(=O)CO)C5)nc32)CC1 — remaining binding (binding; competition with immobilised ligand; 1 µM): 100%
CO[C@@H]1[C@H](N(C)C(=O)c2ccccc2)C[C@H]2O[C@]1(C)n1c3ccccc3c3c4c(c5c6ccccc6n2c5c31)C(=O)NC4 — inhibition (enzyme activity; inhibitor; 1 µM): 4%
